# Experimental data taken from ChEMBL document CHEMBL2429759, “Anti-tumor activity evaluation of novel chrysin-organogermanium(IV) complex in MCF-7 cells” (Bioorg Med Chem Lett, 2013).
# Activity calls are given as the source filed them. The rule behind the calls is not given here.
# How the values were obtained:
# MCF7 [1] = test: Induction of apoptosis in human MCF7 cells assessed as disruption of mitochondrial membrane potential measured as mean fluorescence intensity at 20 ug/ml by rhodamine 123 staining-based flow cytometry (reference value: 3094 no unit); format: functional, cell-based
# MCF7 [2] = test: Induction of apoptosis in human MCF7 cells assessed as disruption of mitochondrial membrane potential measured as mean fluorescence intensity at 10 ug/ml by rhodamine 123 staining-based flow cytometry (reference value: 3094 no unit); format: functional, cell-based
# MCF7 [3] = test: Disruption of cell morphology in human MCF7 cells assessed as decrease in tip-cell adhesion force at 10 ug/ml by atomic force microscopy relative to control; format: functional, cell-based
# Procedure, shortened: (§1)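 AFM high-resolution topography and force measurements on control MCF-7 cells and cells treated with 10 μg/mL complex, assessing surface ultrastructure, rigidity and tip-cell adhesion force.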
# MCF7 [4] = test: Induction of apoptosis in human MCF7 cells assessed as gatheration of condensed chromatin at periphery of nuclear membrane at 10 ug/ml by DAPI staining-based immunofluorescence analysis relative to control; format: functional, cell-based
# Procedure, shortened: (§2)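 Nuclear morphology of control and 10 μg/mL-treated MCF-7 cells visualised by DAPI staining under fluorescence microscopy.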
# MCF7 [5] = test: Induction of apoptosis in human MCF7 cells assessed as segmentation of nuclei at 10 ug/ml by DAPI staining-based immunofluorescence analysis relative to control; format: functional, cell-based; procedure, shortened: as §2
# MCF7 [6] = test: Disruption of cell integrity in human MCF7 cells at 10 ug/ml by immunofluorescence analysis; format: functional, cell-based
# Procedure, shortened: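 MCF-7 cells treated with complex at various concentrations; α-tubulin stained with Tubulin-Tracker red and fibre network imaged by immunofluorescence microscopy.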
# MCF7 [7] = test: Disruption of microfilament organization in human MCF7 cells at 10 ug/ml by immunofluorescence analysis; format: functional, cell-based
# MCF7 [8] = test: Induction of apoptosis in human MCF7 cells assessed as caspase 9 activation at 20 ug/ml by fluorometric analysis (reference value: 100%); format: functional, cell-based
# Procedure, shortened: (§3)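 Caspase-3, -8 and -9 activities read fluorometrically in whole-cell extracts of treated MCF-7; mean ± standard deviation of three independent experiments.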
# MCF7 [9] = test: Induction of apoptosis in human MCF7 cells assessed as caspase 8 activation at 20 ug/ml by fluorometric analysis (reference value: 100%); format: functional, cell-based; procedure, shortened: as §3
# MCF7 [10] = test: Induction of apoptosis in human MCF7 cells assessed as disruption of mitochondrial membrane potential measured as mean fluorescence intensity at 5 ug/ml by rhodamine 123 staining-based flow cytometry (reference value: 3094 no unit); format: functional, cell-based
# MCF7 [11] = test: Induction of apoptosis in human MCF7 cells assessed as caspase 3 activation at 20 ug/ml by fluorometric analysis (reference value: 100%); format: functional, cell-based; procedure, shortened: as §3
# MCF7 [12] = test: Induction of apoptosis in human MCF7 cells assessed as intracellular ROS production measured as mean fluorescence intensity at 2.5 ug/ml using DCFH-DA staining-based flow cytometry (reference value: 101.50 no unit); format: functional, cell-based
# MCF7 [13] = test: Antimigratory activity against human MCF7 cells at 2.5 to 20 ug/ml after 24 hrs by wound-healing assay; format: functional, cell-based
# Procedure, shortened: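 Scratch wound-healing: monolayers wounded with a p200 pipette tip, kept with or without complex; images taken at 0 and 24 h; reference lines drawn equidistant.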
# MCF7 [14] = test: Induction of apoptosis in human MCF7 cells assessed as intracellular ROS production measured as mean fluorescence intensity at 5 ug/ml using DCFH-DA staining-based flow cytometry (reference value: 101.50 no unit); format: functional, cell-based
# MCF7 [15] = test: Induction of apoptosis in human MCF7 cells assessed as intracellular ROS production measured as mean fluorescence intensity at 10 ug/ml using DCFH-DA staining-based flow cytometry (reference value: 101.50 no unit); format: functional, cell-based
# MCF7 [16] = test: Cell cycle arrest in human MCF7 cells assessed as accumulation at G2/M phase at 20 ug/ml after 24 hrs by propidium iodide staining-based flow cytometry (reference value: 7.43 +/- 0.98%); format: functional
# MCF7 [17] = test: Cell cycle arrest in human MCF7 cells assessed as accumulation at G2/M phase at 10 ug/ml after 24 hrs by propidium iodide staining-based flow cytometry (reference value: 7.43 +/- 0.98%); format: functional
# MCF7 [18] = test: Cell cycle arrest in human MCF7 cells assessed as accumulation at G2/M phase at 5 ug/ml after 24 hrs by propidium iodide staining-based flow cytometry (reference value: 7.43 +/- 0.98%); format: functional
# MCF7 [19] = test: Cell cycle arrest in human MCF7 cells assessed as accumulation at G2/M phase at 2.5 ug/ml after 24 hrs by propidium iodide staining-based flow cytometry (reference value: 7.43 +/- 0.98%); format: functional
# MCF7 [20] = test: Induction of apoptosis in human MCF7 cells assessed as necrotic cells at 20 ug/ml after 24 hrs by annexin-V FITC/propidium iodide staining-based flow cytometry (reference value: 0.3%); format: functional, cell-based
# Procedure, shortened: (§4)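 Apoptosis in MCF-7 after 24 h exposure to 5, 10 or 20 μg/mL complex; annexin-V-FITC/PI staining with flow cytometry. Quadrants: Q3 live, Q4 apoptotic, Q2 necrotic or late apoptotic.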
# MCF7 [21] = test: Induction of apoptosis in human MCF7 cells assessed as late apoptotic cells at 20 ug/ml after 24 hrs by annexin-V FITC/propidium iodide staining-based flow cytometry (reference value: 1.0%); format: functional, cell-based; procedure, shortened: as §4
# MCF7 [22] = test: Induction of apoptosis in human MCF7 cells assessed as early apoptotic cells at 20 ug/ml after 24 hrs by annexin-V FITC/propidium iodide staining-based flow cytometry (reference value: 0.5%); format: functional, cell-based; procedure, shortened: as §4
# MCF7 [23] = test: Induction of apoptosis in human MCF7 cells assessed as viable cells at 20 ug/ml after 24 hrs by annexin-V FITC/propidium iodide staining-based flow cytometry (reference value: 98.1%); format: functional, cell-based; procedure, shortened: as §4
# MCF7 [24] = test: Induction of apoptosis in human MCF7 cells assessed as necrotic cells at 10 ug/ml after 24 hrs by annexin-V FITC/propidium iodide staining-based flow cytometry (reference value: 0.3%); format: functional, cell-based; procedure, shortened: as §4
# MCF7 [25] = test: Induction of apoptosis in human MCF7 cells assessed as late apoptotic cells at 10 ug/ml after 24 hrs by annexin-V FITC/propidium iodide staining-based flow cytometry (reference value: 1.0%); format: functional, cell-based; procedure, shortened: as §4
# MCF7 [26] = test: Induction of apoptosis in human MCF7 cells assessed as early apoptotic cells at 10 ug/ml after 24 hrs by annexin-V FITC/propidium iodide staining-based flow cytometry (reference value: 0.5%); format: functional, cell-based; procedure, shortened: as §4
# MCF7 [27] = test: Induction of apoptosis in human MCF7 cells assessed as viable cells at 10 ug/ml after 24 hrs by annexin-V FITC/propidium iodide staining-based flow cytometry (reference value: 98.1%); format: functional, cell-based; procedure, shortened: as §4
# MCF7 [28] = test: Induction of apoptosis in human MCF7 cells assessed as necrotic cells at 5 ug/ml after 24 hrs by annexin-V FITC/propidium iodide staining-based flow cytometry (reference value: 0.3%); format: functional, cell-based; procedure, shortened: as §4
# MCF7 [29] = test: Induction of apoptosis in human MCF7 cells assessed as late apoptotic cells at 5 ug/ml after 24 hrs by annexin-V FITC/propidium iodide staining-based flow cytometry (reference value: 1.0%); format: functional, cell-based; procedure, shortened: as §4
# MCF7 [30] = test: Induction of apoptosis in human MCF7 cells assessed as early apoptotic cells at 5 ug/ml after 24 hrs by annexin-V FITC/propidium iodide staining-based flow cytometry (reference value: 0.5%); format: functional, cell-based; procedure, shortened: as §4
# MCF7 [31] = test: Induction of apoptosis in human MCF7 cells assessed as viable cells at 5 ug/ml after 24 hrs by annexin-V FITC/propidium iodide staining-based flow cytometry (reference value: 98.1%); format: functional, cell-based; procedure, shortened: as §4
# MCF7 [32] = test: Growth inhibition of human MCF7 cells at 20 ug/ml by MTT assay; format: functional
# MCF7 [33] = test: Growth inhibition of human MCF7 cells at 30 ug/ml by MTT assay; format: functional
# MCF7 [34] = test: Growth inhibition of human MCF7 cells at 10 ug/ml by MTT assay; format: functional
# COLO 205 [35] = test: Growth inhibition of human COLO205 cells at 30 ug/ml by MTT assay; format: functional
# MCF7 [36] = test: Growth inhibition of human MCF7 cells at 5 ug/ml by MTT assay; format: functional
# COLO 205 [37] = test: Growth inhibition of human COLO205 cells at 10 ug/ml by MTT assay; format: functional
# COLO 205 [38] = test: Growth inhibition of human COLO205 cells at 20 ug/ml by MTT assay; format: functional
# COLO 205 [39] = test: Growth inhibition of human COLO205 cells at 5 ug/ml by MTT assay; format: functional
# HepG2 [40] = test: Growth inhibition of human HepG2 cells at 20 ug/ml by MTT assay; format: functional
# HepG2 [41] = test: Growth inhibition of human HepG2 cells at 30 ug/ml by MTT assay; format: functional
# HepG2 [42] = test: Growth inhibition of human HepG2 cells at 5 ug/ml by MTT assay; format: functional
# HepG2 [43] = test: Growth inhibition of human HepG2 cells at 10 ug/ml by MTT assay; format: functional
# MCF7 [44] = test: Growth inhibition of human MCF7 cells by MTT assay; format: functional, cell-based
# COLO 205 [45] = test: Growth inhibition of human COLO205 cells by MTT assay; format: functional, cell-based
# HepG2 [46] = test: Growth inhibition of human HepG2 cells by MTT assay; format: functional, cell-based
# MCF7 [47] = test: Disruption of cell morphology in human MCF7 cells assessed as deformed shrunk cell tails at 10 ug/ml by atomic force microscopy relative to control; format: functional, cell-based; procedure, shortened: as §1
substance,measurement,setting,value
5-hydroxy-2-phenyl-7-(triphenylgermyloxy)-4H-chromen-4-one ethanol,Flu intensity,MCF7 [1],1480
same,Flu intensity,MCF7 [2],1370
same,Activity,MCF7 [3],Active
same,Activity,MCF7 [4],Active
same,Activity,MCF7 [5],Active
same,Activity,MCF7 [6],Active
same,Activity,MCF7 [7],Active
same,Activity,MCF7 [8],286%
same,Activity,MCF7 [9],181%
same,Flu intensity,MCF7 [10],1980
same,Activity,MCF7 [11],214%
same,Flu intensity,MCF7 [12],87.1
same,Activity,MCF7 [13],Active
same,Flu intensity,MCF7 [14],107
same,Flu intensity,MCF7 [15],126
same,Activity,MCF7 [16],30.9%
same,Activity,MCF7 [17],24.5%
same,Activity,MCF7 [18],15.8%
same,Activity,MCF7 [19],8.73%
same,Activity,MCF7 [20],0.6%
same,Activity,MCF7 [21],5.4%
same,Activity,MCF7 [22],19.5%
same,Activity,MCF7 [23],74.5%
same,Activity,MCF7 [24],0.7%
same,Activity,MCF7 [25],6.2%
same,Activity,MCF7 [26],5.1%
same,Activity,MCF7 [27],88.1%
same,Activity,MCF7 [28],0.5%
same,Activity,MCF7 [29],3.2%
same,Activity,MCF7 [30],1.5%
same,Activity,MCF7 [31],94.9%
same,growth inhibition (GI),MCF7 [32],31.3%
same,growth inhibition (GI),MCF7 [33],42.1%
same,growth inhibition (GI),MCF7 [34],19.2%
same,growth inhibition (GI),COLO 205 [35],31.6%
same,growth inhibition (GI),MCF7 [36],7.01%
same,growth inhibition (GI),COLO 205 [37],12.1%
same,growth inhibition (GI),COLO 205 [38],20.3%
same,growth inhibition (GI),COLO 205 [39],5.85%
same,growth inhibition (GI),HepG2 [40],31.1%
same,growth inhibition (GI),HepG2 [41],36.7%
same,growth inhibition (GI),HepG2 [42],7.95%
same,growth inhibition (GI),HepG2 [43],20.3%
same,growth inhibition (GI),MCF7 [44],Dose-dependent effect
same,growth inhibition (GI),COLO 205 [45],Dose-dependent effect
same,growth inhibition (GI),HepG2 [46],Dose-dependent effect
same,Activity,MCF7 [47],Active
